Data set [1] can be described thus: Cytotoxicity against HPLF cells. It counts as cell-based. The note with it: human. The essentials:
(§1)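 Adherent cells pre-cultured 24 h in DMEM with 10% […] FBS, humidified 5% CO2, then exposed to a range of compound concentrations. Cells washed once with PBS, incubated 4 h in fresh medium with MTT, lysed in DMSO, viable cells read at 540 nm. CC50 from dose-response curves, average of two independent determinations.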

Data set [2] is described as follows: Cytotoxicity against HGF cells. The note with it: human. The format is cell-based. The essentials: as §1
A further data set concerns HSC-3. Kind of data set: Cytotoxicity against HSC3 cells. The note with it: Homo sapiens. The format is functional. The essentials: as §1
The test system of data set [3] is HSC-2. Kind of data set: Cytotoxicity against HSC2 cells. The format is functional. The note with it: Homo sapiens. Put shortly: as §1
For a further data set, the system named is HSC-4. Kind of data set: Cytotoxicity against HSC4 cells. The note with it: Homo sapiens. The format is functional. Put shortly: as §1
Data set [4] is described as follows: Cytotoxicity against HPC cells. The format is cell-based. The note with it: human. Put shortly:
as §1

Data set [5] deals with HL-60. As to the kind of experiment: Cytotoxicity against human HL60 cells. It counts as functional. Put shortly: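 HL-60 cells grown in RPMI1640 plus 10% FBS in humidified 5% CO2, exposed to a range of compound concentrations. Viable cells counted by trypan blue exclusion. CC50 from dose-response curves, average of two independent determinations.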
Data set [6] concerns HL-60. As to the kind of experiment: Effect on apoptosis in human HL60 cells assessed as increase in caspase 8 activation above 8 uM after 4 hrs. The format is functional, cell-based.
The subject of data set [7] is HL-60. As to the kind of experiment: Effect on apoptosis in human HL60 cells assessed as increase in caspase 3 activation above 8 uM after 4 hrs. It counts as functional, cell-based.
Data set [8] deals with HSC-2. As to the kind of experiment: Effect on apoptosis in HSC2 cells assessed as increase in caspase 3 activation at 8 uM after 4 hrs. It counts as functional, cell-based. The note with it: Homo sapiens. The essentials:
(§2)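 HSC-2 cells (2×10^6) grown in DMEM with 10% FBS in humidified 5% CO2, incubated 4 h with 4, 8, 16 or 32 µM compound; actinomycin D 1 µg/mL as positive control. Lysate (200 µg protein) incubated 2 h at 37 °C with DEVD-pNA (caspase-3), IETD-pNA (caspase-8) or LEHD-pNA (caspase-9); released pNA read at 405 nm. Mean of 2–3 experiments.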

The test system of data set [9] is HSC-2. Kind of data set: Effect on apoptosis in HSC2 cells assessed as increase in caspase 9 activation at 32 uM after 4 hrs. The format is functional, cell-based. The note with it: Homo sapiens. The essentials: as §2
Data set [10] relates to HL-60. As to the kind of experiment: Effect on apoptosis in human HL60 cells assessed as increase in caspase 9 activation above 8 uM after 4 hrs. It counts as functional, cell-based.
The test system of data set [11] is HSC-2. As to the kind of experiment: Effect on apoptosis in HSC2 cells assessed as increase in caspase 8 activation at 32 uM after 4 hrs. It counts as functional, cell-based. The note with it: Homo sapiens. Put shortly: as §2
In data set [12] the test system is HL-60. As to the kind of experiment: Effect on apoptosis in human HL60 cells assessed as increase in caspase 3 activation at 4 uM after 4 hrs. The format is functional, cell-based.
Data set [13] relates to HSC-2. Kind of data set: Effect on apoptosis in HSC2 cells assessed as increase in caspase 3 activation at 32 uM after 4 hrs. It counts as functional, cell-based. The note with it: Homo sapiens. Put shortly: as §2

Active and inactive are the calls of the source. The rule behind the calls is not given here.

With `COc1ccc(/C=C/C(=O)/C=C/c2ccc([N+](=O)[O-])cc2)cc1`, the CC50 was determined as 193 µM in data set [1]; 81 µM in data set [2]; 16 µM in the data set with HSC-3; 6.3 µM in the data set with HSC-2 [3]; 12 µM with HSC-4; 141 µM in data set [4]. Moreover, the CC50 with HL-60 [5] turned out to be 25 µM.
Consider `COc1cc(/C=C/C(C)=O)cc(OC)c1OC`, for which the CC50 in [1] stood at 263 µM; in data set [2], 159 µM; with HSC-3 it was 72 µM; in the data set with HSC-2 [3], 55 µM; with HSC-4, 41 µM; in data set [4], 188 µM. Moreover, the CC50 in the data set with HL-60 [5] is 47 µM.
`COc1cc(/C=C2\CCCC/C(=C\c3cc(OC)c(OC)c(OC)c3)C2=O)cc(OC)c1OC`: the CC50 in data set [1] stood at 250 µM; in data set [2] it was 229 µM; in the data set on HSC-3, 132 µM; with HSC-2 [3], 113 µM; with HSC-4, 67 µM; in data set [4] it was 276 µM. In addition, the CC50 in the data set on HL-60 [5] was found to be 46 µM.
As for `COc1cc(/C=C2\CCC/C(=C\c3cc(OC)c(OC)c(OC)c3)C2=O)cc(OC)c1OC`, the CC50 in data set [1] was found to be 388 µM; in [2] it was 335 µM; with HSC-3, 62 µM; with HSC-2 [3], 34 µM; with HSC-4, 36 µM; in [4], 285 µM. It took 46 µM to reach half-maximal cytotoxicity in the data set with HL-60 [5] (CC50).
As for `COc1cc(/C=C/C(=O)/C=C/c2ccc([N+](=O)[O-])cc2)cc(OC)c1OC`, the CC50 in data set [1] is 106 µM; in data set [2], 16 µM; in the data set with HSC-3, 5.7 µM; in the data set on HSC-2 [3] it was below 3.1 µM; with HSC-4, 3.8 µM; in data set [4] it was 94 µM. In the data set with HL-60 [5], the CC50 turned out to be 6.4 µM. Moreover, the result in the data set with HL-60 [6], in the data set on HL-60 [7], with HSC-2 [8], in the data set with HSC-2 [9] and with HL-60 [10] was Active.
`COc1ccc(/C=C2\CCC/C(=C\c3ccc([N+](=O)[O-])cc3)C2=O)cc1` showed a CC50 in the data set with HSC-4 above 400 µM.
As to `COc1cc(/C=C2\CCCC/C(=C\c3ccc([N+](=O)[O-])cc3)C2=O)cc(OC)c1OC`, the CC50 stood at 370 µM in [1]; 256 µM in [2]; 279 µM in the data set with HSC-3; 116 µM in the data set with HSC-2 [3]; 100 µM in the data set on HSC-4; 198 µM in data set [4]. This compound returned a CC50 with HL-60 [5] of 266 µM.
Turning to `COc1cc(/C=C2\CCCCCC2=O)cc(OC)c1OC`, the CC50 stood at 291 µM in [1]; 262 µM in [2]; 200 µM with HSC-3; 214 µM in the data set with HSC-2 [3]; 269 µM in the data set with HSC-4; 277 µM in data set [4]. In the data set on HL-60 [5], the CC50 is 31 µM.
Regarding `COc1cc(/C=C2\CC/C(=C\c3cc(OC)c(OC)c(OC)c3)C2=O)cc(OC)c1OC`, the CC50 in data set [1] is 281 µM; in [2] it was 240 µM; in the data set on HSC-3, 89 µM; in the data set on HSC-2 [3], 19 µM; with HSC-4, 58 µM; in [4], 247 µM. Further, the midpoint of cytotoxicity in the data set with HL-60 [5], the CC50, lay at 21 µM.
As to `COc1cc(/C=C2\CCC/C(=C\c3ccc([N+](=O)[O-])cc3)C2=O)cc(OC)c1OC`, the outcome in the data set on HSC-2 [11], in the data set with HL-60 [12] and in the data set on HSC-2 [13] was Active. In addition, in the data set with HSC-4, the midpoint of cytotoxicity, the CC50, lay at 1.5 µM. Also, the result in the data set with HSC-2 [9] was inactive.
As for `N[C@@H](Cc1ccc(N(CCCl)CCCl)cc1)C(=O)O` [MELPHALAN], the CC50 in data set [1] was above 200 µM; in data set [2] it was above 200 µM; in the data set on HSC-3, 115 µM; with HSC-2 [3], 35 µM; with HSC-4, 81 µM; in [4] it was above 200 µM. For the same compound, half-maximal cytotoxicity in the data set with HL-60 [5] (CC50) was put at 6 µM.
